Data reported in ChEMBL document CHEMBL1154196, “Synthesis and evaluation of (S,S)-N,N'-bis-[3-(2,2',6,6'-tetramethylbenzhydryloxy)-2-hydroxy-propyl]-ethylenediamine (S2824) analogs with anti-tuberculosis activity” (2009).
≈ marks a conversion by molar mass, not a printed value.

Tests used:
[1] = system: Mycobacterium tuberculosis; test: Antitubercular activity against Mycobacterium tuberculosis H37Ra after 7 days; type: functional; settings: 168 h
[2] = Selectivity index, ratio of IC50 for human THP1 cells to MIC for Mycobacterium tuberculosis; type: functional, THP-1
[3] = system: Mycobacterium tuberculosis; test: Antitubercular activity against Mycobacterium tuberculosis H37Rv ATCC 25618 after 7 days; type: functional; settings: 168 h
[4] = system: Mycobacterium tuberculosis; test: Antitubercular activity against Mycobacterium tuberculosis H37Rv ATCC 25618 after 2 weeks; type: functional; settings: 336 h
[5] = system: Mycobacterium tuberculosis; test: Ratio of MBC to MIC for Mycobacterium tuberculosis H37Rv; type: functional
In short: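 H37Rv MBC obtained by subculturing MIC-assay cultures onto drug-free solid medium and counting CFU. The ratio relates this MBC to the MIC for the same strain.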

[6] = system: Mycobacterium tuberculosis; test: Antitubercular activity against drug-sensitive Mycobacterium tuberculosis by radiometric BACTEC460 method; type: functional

Structure (SMILES) | MIC [1] [µM] | Ratio [2] | MIC [3] | MBC [4] [µg/mL] | Ratio [5] | MIC [6] [µg/mL]
O[C@@H](CNCCNC[C@H](O)COC(c1ccco1)c1ccco1)COC(c1ccco1)c1ccco1 | 25 (≈ 12.5 µg/mL) | >10 |  |  |  | 
Cc1ccc(C(OC[C@@H](O)CNCCNC[C@H](O)COC(c2ccc(C)cc2)c2ccc(C)cc2)c2ccc(C)cc2)cc1 | 5.24 (≈ 3.13 µg/mL) | >10 | 3.13 µg/mL | 6.25 (≈ 10.5 µM) | 2 | 
O[C@H](CNCCNC[C@@H](O)COC(c1ccc(Br)cc1)c1ccc(Br)cc1)COC(c1ccc(Br)cc1)c1ccc(Br)cc1 | 7.34 (≈ 6.29 µg/mL) | >10 |  |  |  | 
CCOc1ccc(C(OC[C@@H](O)CNCCNC[C@H](O)COC(c2ccc(OCC)cc2)c2ccc(OCC)cc2)c2ccc(OCC)cc2)cc1 | 8.72 (≈ 6.25 µg/mL) | >10 |  |  |  | 
COCOc1ccc(C(OC[C@H](O)CNCCNC[C@@H](O)COC(c2ccc(OCOC)cc2)c2ccc(OCOC)cc2)c2ccc(OCOC)cc2)cc1 | 8 (≈ 6.25 µg/mL) | >10 |  |  |  | 
Cc1ccc(C(OC[C@H](O)CNCCNC[C@@H](O)COC(c2ccc(C)cc2)c2ccc(C)cc2)c2ccc(C)cc2)cc1 | 5.24 (≈ 3.13 µg/mL) | >10 | 3.13 µg/mL | 6.25 (≈ 10.5 µM) | 2 | 
COc1ccc(C(OC[C@@H](O)CNCCNC[C@H](O)COC(c2ccc(OC)cc2)c2ccc(OC)cc2)c2ccc(OC)cc2)cc1 | 4.73 (≈ 3.13 µg/mL) | >10 | 3.13 µg/mL | 25 (≈ 37.8 µM) | 8 | 
COCOc1ccc(C(OC[C@@H](O)CNCCNC[C@H](O)COC(c2ccc(OCOC)cc2)c2ccc(OCOC)cc2)c2ccc(OCOC)cc2)cc1 | 8 (≈ 6.25 µg/mL) | >10 |  |  |  | 
O[C@@H](CNCCNC[C@H](O)COC(c1ccc(Br)cc1)c1ccc(Br)cc1)COC(c1ccc(Br)cc1)c1ccc(Br)cc1 | 3.67 (≈ 3.14 µg/mL) | >10 | 3.13 µg/mL | 25 (≈ 29.2 µM) | 8 | 
CCOc1ccc(C(OC[C@H](O)CNCCNC[C@@H](O)COC(c2ccc(OCC)cc2)c2ccc(OCC)cc2)c2ccc(OCC)cc2)cc1 | 8.72 (≈ 6.25 µg/mL) | >10 |  |  |  | 
CC(C)(C)c1ccc(C(OC[C@H](O)CNCCNC[C@@H](O)COC(c2ccc(C(C)(C)C)cc2)c2ccc(C(C)(C)C)cc2)c2ccc(C(C)(C)C)cc2)cc1 | 32.7 (≈ 25 µg/mL) | >10 |  |  |  | 
O[C@H](CNCCNC[C@@H](O)COC(c1ccco1)c1ccco1)COC(c1ccco1)c1ccco1 | 50 (≈ 25 µg/mL) | >10 |  |  |  | 
Cc1ccc(C(OC[C@@H](O)CN2CCN(C[C@H](O)COC(c3ccc(C)cc3)c3ccc(C)cc3)CC2)c2ccc(C)cc2)cc1 | 40.1 (≈ 25 µg/mL) | >10 |  |  |  | 
O[C@@H](COC(c1ccc(Br)cc1)c1ccc(Br)cc1)CN1CCN(C[C@@H](O)COC(c2ccc(Br)cc2)c2ccc(Br)cc2)CC1 | 28.3 (≈ 25 µg/mL) | >10 |  |  |  | 
Cc1ccc(C(OC[C@H](O)CN2CCN(C[C@@H](O)COC(c3ccc(C)cc3)c3ccc(C)cc3)CC2)c2ccc(C)cc2)cc1 | 2.5 (≈ 1.56 µg/mL) | 12 | 1.56 µg/mL | 6.25 (≈ 10 µM) | 4 | 3.13 (≈ 5.03 µM)
Cc1ccc(C(OC[C@@H](O)CN2CCCN(C[C@H](O)COC(c3ccc(C)cc3)c3ccc(C)cc3)CC2)c2ccc(C)cc2)cc1 | 1.22 (≈ 0.777 µg/mL) | 30.77 | 0.78 µg/mL | 1.56 (≈ 2.45 µM) | 2 | 0.78 (≈ 1.22 µM)
CC(C)Oc1ccc(C(OC[C@@H](O)CNCCNC[C@H](O)COC(c2ccc(OC(C)C)cc2)c2ccc(OC(C)C)cc2)c2ccc(OC(C)C)cc2)cc1 | 16.2 (≈ 12.5 µg/mL) | >10 |  |  |  | 
O[C@H](COC(c1ccc(Br)cc1)c1ccc(Br)cc1)CN1CCN(C[C@H](O)COC(c2ccc(Br)cc2)c2ccc(Br)cc2)CC1 | 28.3 (≈ 25 µg/mL) | >10 |  |  |  | 
O[C@H](CNCCNC[C@@H](O)COC(c1cccs1)c1cccs1)COC(c1cccs1)c1cccs1 | 22.1 (≈ 12.5 µg/mL) | >10 |  |  |  | 
COc1ccc(C(OC[C@H](O)CNCCNC[C@@H](O)COC(c2ccc(OC)cc2)c2ccc(OC)cc2)c2ccc(OC)cc2)cc1 | 9.46 (≈ 6.25 µg/mL) | >10 |  |  |  | 
CC(C)Oc1ccc(C(OC[C@H](O)CNCCNC[C@@H](O)COC(c2ccc(OC(C)C)cc2)c2ccc(OC(C)C)cc2)c2ccc(OC(C)C)cc2)cc1 | 8.09 (≈ 6.25 µg/mL) | >10 |  |  |  | 
O[C@@H](CNCCNC[C@H](O)COC(c1cccs1)c1cccs1)COC(c1cccs1)c1cccs1 | 22.1 (≈ 12.5 µg/mL) | >10 |  |  |  | 
COc1ccc(C(OC[C@@H](O)CNCCNC[C@H](O)COC(c2ccc(OC)c(OC)c2)c2ccc(OC)c(OC)c2)c2ccc(OC)c(OC)c2)cc1OC | 16 (≈ 12.5 µg/mL) | >10 |  |  |  | 
O[C@H](CNCCNC[C@@H](O)COC(c1ccc2c(c1)OCCO2)c1ccc2c(c1)OCCO2)COC(c1ccc2c(c1)OCCO2)c1ccc2c(c1)OCCO2 | 16.2 (≈ 12.5 µg/mL) | >10 |  |  |  | 
O[C@H](CNCCNC[C@@H](O)COC(c1ccc2c(c1)OCO2)c1ccc2c(c1)OCO2)COC(c1ccc2c(c1)OCO2)c1ccc2c(c1)OCO2 | 17.4 (≈ 12.5 µg/mL) | >10 |  |  |  | 
O[C@@H](CNCCNC[C@H](O)COC(c1ccc2c(c1)OCO2)c1ccc2c(c1)OCO2)COC(c1ccc2c(c1)OCO2)c1ccc2c(c1)OCO2 | 8.72 (≈ 6.25 µg/mL) | >10 |  |  |  | 
COc1ccc(C(OC[C@H](O)CNCCNC[C@@H](O)COC(c2ccc(OC)c(OC)c2OC)c2ccc(OC)c(OC)c2OC)c2ccc(OC)c(OC)c2OC)c(OC)c1OC | 13.9 (≈ 12.5 µg/mL) | >10 |  |  |  | 
CC(C)(C)c1ccc(C(OC[C@@H](O)CNCCNC[C@H](O)COC(c2ccc(C(C)(C)C)cc2)c2ccc(C(C)(C)C)cc2)c2ccc(C(C)(C)C)cc2)cc1 | 16.3 (≈ 12.5 µg/mL) | >10 |  |  |  | 
Cc1ccc(C(OC[C@H](O)CN2CCCN(C[C@@H](O)COC(c3ccc(C)cc3)c3ccc(C)cc3)CC2)c2ccc(C)cc2)cc1 | 1.22 (≈ 0.777 µg/mL) | 26.92 | 0.78 µg/mL | 3.13 (≈ 4.91 µM) | 4 | 0.78 (≈ 1.22 µM)
CC[C@@H](CO)NCCN[C@@H](CC)CO [ETHAMBUTOL] |  |  | 7.64 µM | 3.13 (≈ 15.3 µM) |  | 3.13 (≈ 15.3 µM)
